The term IC50 denotes the midpoint of a concentration-inhibition curve. By MIC is commonly meant the least concentration at which growth counts as inhibited.

Here are results for two compounds from ChEMBL document CHEMBL4118027, “Preussilides A-F, Bicyclic Polyketides from the Endophytic Fungus Preussia similis with Antiproliferative Activity” (J Nat Prod, 2017).

The structures appear in SMILES notation. Converted amounts (≈) assume the structure as drawn. The source made the active and inactive calls. The rule behind the calls is not given here.

Experiment [1] deals with L929. As to the kind of experiment: Cytotoxicity against mouse L929 cells assessed as reduction in cell viability after 5 days by MTT assay. The experiment is classed as functional, cell-based. As to conditions: L929, 120 h. Summed up:
(§1)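 MTT viability assay run over 5 days on a panel of eight lines (L929, KB3.1, A431, A549, SKOV-3, PC-3, MCF-7, U2OS). IC50 values were derived.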
(Tetrazolium assays rely on reduction of a dye to a coloured formazan, in cell work by metabolically active cells.)

In the next experiment the test system is KB 3-1. As to the kind of experiment: Cytotoxicity against human KB3-1 cells assessed as reduction in cell viability after 5 days by MTT assay. As to conditions: KB 3-1, 120 h. In kind it is functional, cell-based. Summed up:
as §1

The next experiment concerns A-431. The experiment is described as follows: Cytotoxicity against human A431 cells assessed as reduction in cell viability after 5 days by MTT assay. The experiment is classed as functional, cell-based. As to conditions: A-431, 120 h. The gist of the method: as §1
The subject of a further experiment is A549. The experiment is described as follows: Cytotoxicity against human A549 cells assessed as reduction in cell viability after 5 days by MTT assay. In kind it is functional, cell-based. As to conditions: A549, 120 h. The gist of the method:
as §1

The next experiment deals with SK-OV-3. As to the kind of experiment: Cytotoxicity against human SKOV3 cells assessed as reduction in cell viability after 5 days by MTT assay. In kind it is functional, cell-based. As to conditions: SK-OV-3, 120 h. Summed up:
as §1

The next experiment deals with PC-3. The experiment is described as follows: Cytotoxicity against human PC3 cells assessed as reduction in cell viability after 5 days by MTT assay. As to conditions: PC-3, 120 h. In kind it is functional, cell-based. The gist of the method: as §1
Another experiment has as its system MCF7. As to the kind of experiment: Cytotoxicity against human MCF7 cells assessed as reduction in cell viability after 5 days by MTT assay. In kind it is functional, cell-based. As to conditions: MCF7, 120 h. Summed up:
as §1

Experiment [2] deals with U2OS. As to the kind of experiment: Cytotoxicity against human U2OS cells assessed as reduction in cell viability after 5 days by MTT assay. In kind it is functional, cell-based. As to conditions: 120 h. Summed up:
as §1

A further experiment relates to Mucor plumbeus. As to the kind of experiment: Antifungal activity against Mucor plumbeus MUCL 49355 by serial dilution method. In kind it is functional.
The next experiment has as its system Aspergillus fumigatus. As to the kind of experiment: Antifungal activity against Aspergillus fumigatus DSM 819 by serial dilution method. In kind it is functional.
In another experiment the test system is Sclerotinia sclerotiorum. The experiment is described as follows: Antifungal activity against Sclerotinia sclerotiorum DSM 1946 at 100 ug/disk after 5 days by disk diffusion assay. The experiment is classed as functional. As to conditions: DSM 1946, 120 h, read-out: IZ. Summed up: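 Disk diffusion on YMG medium seeded with a mycelial suspension of the non-sporulating test fungus. Paper disks carried […] compound. Nystatin at 20 μg/disk was the positive control. Inhibition zone diameter (mm) was read after 5 days.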
Background: In agar diffusion tests the substance spreads into inoculated agar from a disc or well.

In a further experiment the test system is Micrococcus luteus. As to the kind of experiment: Antibacterial activity against Micrococcus luteus DSM 1790 by serial dilution method. In kind it is functional, organism-based.
In the next experiment the test system is Bacillus subtilis. The experiment is described as follows: Antibacterial activity against Bacillus subtilis DSM 10 by serial dilution method. The experiment is classed as functional, organism-based.
The next experiment concerns Staphylococcus aureus. The experiment is described as follows: Antibacterial activity against Staphylococcus aureus DSM 346 by serial dilution method. The experiment is classed as functional, organism-based.
In experiment [3] the test system is Mycolicibacterium smegmatis. As to the kind of experiment: Antibacterial activity against Mycobacterium smegmatis ATCC 700084 by serial dilution method. In kind it is functional, organism-based.
A further experiment deals with Escherichia coli. As to the kind of experiment: Antibacterial activity against Escherichia coli DSM 498 by serial dilution method. In kind it is functional, organism-based.
In a further experiment the test system is Pseudomonas aeruginosa. The experiment is described as follows: Antibacterial activity against Pseudomonas aeruginosa PA14 by serial dilution method. The experiment is classed as functional, organism-based.
Experiment [4] relates to Chromobacterium violaceum. As to the kind of experiment: Antibacterial activity against Chromobacterium violaceum DSM 30191 by serial dilution method. The experiment is classed as functional, organism-based.
For a further experiment, the system named is Candida albicans. As to the kind of experiment: Antifungal activity against Candida albicans DSM 1665 by serial dilution method. In kind it is functional, organism-based.
A further experiment concerns Rhodotorula glutinis. As to the kind of experiment: Antifungal activity against Rhodotorula glutinis DSM 10134 by serial dilution method. In kind it is functional, organism-based.
The next experiment relates to Wickerhamomyces anomalus. As to the kind of experiment: Antifungal activity against Pichia anomala DSM 6766 by serial dilution method. In kind it is functional, organism-based.
Experiment [5] relates to Schizosaccharomyces pombe. As to the kind of experiment: Antifungal activity against Schizosaccharomyces pombe DSM 70572 by serial dilution method. In kind it is functional, organism-based.
In a further experiment the test system is Yamadazyma tenuis. The experiment is described as follows: Antifungal activity against Candida tenuis MUCL 29892 by serial dilution method. In kind it is functional, organism-based.
The test system of another experiment is Mucor hiemalis. As to the kind of experiment: Antifungal activity against Mucor hiemalis DSM 2656 by serial dilution method. In kind it is functional, organism-based.
In the next experiment the test system is Caenorhabditis elegans. As to the kind of experiment: Nematicidal activity against Caenorhabditis elegans up to 100 ug/ml. The experiment is classed as functional, organism-based.
The test system of another experiment is Setaria italica. The experiment is described as follows: Phytotoxicity against Setaria italica assessed as inhibition of seedling germination at 100 ug/disk. The experiment is classed as functional, organism-based.
Another experiment relates to Lepidium sativum. The experiment is described as follows: Phytotoxicity against Lepidium sativum assessed as inhibition of seedling germination at 100 ug/disk. In kind it is functional, organism-based.
Experiment [6] has as its system L929. As to the kind of experiment: Induction of nuclear fragmentation in mouse L929 cells at cytotoxic IC50 by DAPI staining based microscopic method. In kind it is functional, cell-based.
The test system of experiment [7] is U2OS. As to the kind of experiment: Induction of morphological changes in human U2OS cells assessed as multipolar and duplicated spindle formation at 0.5 ug/ml after 24 hrs by DAPI staining based immunofluorescence microscopic method. In kind it is functional, cell-based. The gist of the method:
(§2)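 U2OS in DMEM (4.5 g/L glucose, 10% FBS), 37 °C, 7% CO2, seeded 3 × 10^4/well on fibronectin-coated coverslips and adhered 16 h. Treated 24 h at 0.25, 0.5, 2.5, 5 or 10 μg/mL (diluted from 1 mg/mL DMSO stock), DMSO control. Fixed in 4% PFA/PBS 20 min; anti-α-tubulin (DM1A), phalloidin-Alexa 488 and DNA stain; immunofluorescence imaging.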

Experiment [8] deals with U2OS. The experiment is described as follows: Induction of morphological changes in human U2OS cells assessed as aberrantly sized cells with abnormal small nuclei formation at 0.5 ug/ml after 24 hrs by DAPI staining based immunofluorescence microscopic method. In kind it is functional, cell-based. Summed up:
as §2

Experiment [9] deals with U2OS. The experiment is described as follows: Cell cycle arrest in human U2OS cells assessed as accumulation at sub-G1 phase at 5 to 10 ug/ml after 18 hrs by propidium iodide staining based flow cytometry. In kind it is functional. Summed up: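 U2OS were seeded at 7 × 10^5/well in six-well plates and exposed to 5 or 10 μg/mL for 18 h after spreading, with untreated and DMSO mock controls. Cells were trypsinized, fixed in 2% PFA/PBS, then in ice-cold methanol 30 min. Staining: anti-tubulin/anti-lamin antibodies plus RNase A and propidium iodide. Flow cytometry assigned G1, S, G2-M and sub-G1 by DNA content.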
For orientation: A flow cytometer gives signals particle by particle.

The subject of experiment [10] is U2OS. The experiment is described as follows: Induction of morphological changes in human U2OS cells at 0.5 ug/ml after 24 hrs by DAPI staining based immunofluorescence microscopic method.
Experiment [11] has as its system U2OS. The experiment is described as follows: Induction of apoptosis in human U2OS cells assessed as caspase-3/7 cleavage at 250 nM after 16 hrs by caspase-3/7 green reagent based flow cytometry (reference value: 8.04%). In kind it is functional.

Take `CC1=C(C[C@H](C)O)[C@H](/C=C(C)/C=C(C)/C=C/C(=O)O)[C@@H]2C(=C1)C[C@@H](C)C(=O)[C@H]2C`: the IC50 with L929 [1] came out at 6.5 µM; in the experiment on KB 3-1, 6 µM; in the experiment with A-431, 20.3 µM; with A549 it was 60.3 µM; in the experiment on SK-OV-3, 22.6 µM; in the experiment with PC-3, 47.7 µM. The results for the IC50 in the experiment on MCF7 and with U2OS [2] were 24.3 µM and 7.03 µM, respectively. For the same compound, the MIC worked out at 150 µg/mL (≈ 376 µM) against Mucor plumbeus and 35.5 µg/mL (≈ 89.1 µM) against Aspergillus fumigatus. For the same compound, the zone of inhibition at 100 µg/disc with Sclerotinia sclerotiorum worked out at 28 mm. Also, the result (with Micrococcus luteus; in the experiment with Bacillus subtilis; in the experiment on Staphylococcus aureus; in [3]; in the experiment on Escherichia coli; with Pseudomonas aeruginosa) was inactive. The outcome (in experiment [4]; in the experiment with Candida albicans; with Rhodotorula glutinis; with Wickerhamomyces anomalus; in experiment [5]; in the experiment with Yamadazyma tenuis) was inactive. For the same compound, the outcome in the experiment on Mucor hiemalis, in the experiment on Caenorhabditis elegans, with Setaria italica and in the experiment with Lepidium sativum was inactive. Further, the result in the experiment with L929 [6], in the experiment with U2OS [7], in the experiment with U2OS [8], in the experiment with U2OS [9] and with U2OS [10] was Active.
On to `CN[C@@H]1C[C@H]2O[C@@](C)([C@@H]1OC)n1c3ccccc3c3c4c(c5c6ccccc6n2c5c31)C(=O)NC4` [STAUROSPORINE], for which the Activity in the experiment with U2OS [11] is recorded as 22.6%.
